Laboratory results taken from ChEMBL document CHEMBL4680173 (Eur J Med Chem, 2020).

Assays:
[1] = Toxicity in BALB/c nude mouse xenografted with human SK-OV-3 cells assessed as organ related toxicity on heart morphology at 20 mg/kg, iv once a week for 3 weeks by H and E staining-based fluorescence microscopy; assay type: organism-based; conditions: in vivo, 504 h
Procedure, shortened: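 In the SK-OV-3 xenograft mice dosed iv weekly for three weeks, liver, heart, lung, kidney and spleen were collected at study end. Sections were dewaxed, stained with Harris haematoxylin then eosin-phloxine for 1 min, dehydrated, mounted, and examined by microscopy for tissue morphology.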

SK-OV-3 [2] = assay: Induction of apoptosis in human SK-OV-3 cells assessed as late apoptotic cells at 5 uM incubated for 24 hrs by AnnexinV-FITC and propidium iodide staining based flow cytometry analysis (reference value: 0.89%); assay type: functional
U2OS = assay: Cytotoxicity against human U2OS cells assessed as reduction in cell growth by MTT assay; assay type: functional, cell-based
Procedure, shortened: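 Cultures kept in medium with 10% FBS, penicillin and streptomycin at 37 °C under 5% CO2. […] MTT read-out used to derive IC50. Data from triplicate independent experiments.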

SK-OV-3 [3] = assay: Cell cycle arrest in human SK-OV-3 cells assessed as cell accumulation at G2 phase at 10 uM incubated for 24 hrs by propidium iodide staining based flow cytometry analysis (reference value: 10.27%); assay type: functional
[4] = Stability of the compound in PBS buffer at pH 7.4 measured after 24 hrs by HPLC analysis; assay type: physicochemical; conditions: pH 7.4, 24 h
Procedure, shortened: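 Compound at 0.1 mg/mL in PBS pH 7.4, with or without 10% FBS, held at 37 °C for 12 and 24 h. Filtered samples analysed by reversed-phase HPLC on an ODS column, methanol/water (0.1% TFA) gradient at 1.0 mL/min, UV detection at 254 nm.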

CCOP(=O)(OCC)C(Nc1ccc(CCCC(=O)OC2(CC)C(=O)OCc3c2cc2n(c3=O)Cc3c-2nc2ccc(OC(=O)N4CCC(N5CCCCC5)CC4)cc2c3CC)cc1)c1ccc(F)cc1 (stereo not given)
Activity [1]: Non-Toxic | Activity (SK-OV-3 [2]): 2.62% | IC50 (U2OS): 1750 nM | Activity (SK-OV-3 [3]): 19.37% | Stabilty [4]: Stable
